Columns and labels:
[1] = molecular target: Protein kinase C alpha type (Homo sapiens, UniProt P17252); test: Displacement of [3H]PDBu from full length recombinant human PKCalpha expressed in baculovirus expression system after 5 mins by scintillation counting
In short: (§1)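 Competition of [3H]PDBu binding by polyethylene glycol precipitation, with 100 µg/ml phosphatidylserine and ≤0.003% Triton X-100, 5 min at 37 °C. Proteins: full-length purified human PKCα, PKCε; full-length RasGRP1; MBP-RasGRP3 from E. coli BL21(DE3) induced with 0.3 mM IPTG 6 h at room temperature. Ki mean ± SEM of ≥2 experiments, triplicate points.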

[2] = molecular target: T1, Protein kinase C epsilon type (Homo sapiens, UniProt Q02156); test: Displacement of [3H]PDBu from full length recombinant human PKCepsilon expressed in baculovirus expression system after 5 mins by scintillation counting; in short: as §1
T1 sequence (Q02156 whole entry): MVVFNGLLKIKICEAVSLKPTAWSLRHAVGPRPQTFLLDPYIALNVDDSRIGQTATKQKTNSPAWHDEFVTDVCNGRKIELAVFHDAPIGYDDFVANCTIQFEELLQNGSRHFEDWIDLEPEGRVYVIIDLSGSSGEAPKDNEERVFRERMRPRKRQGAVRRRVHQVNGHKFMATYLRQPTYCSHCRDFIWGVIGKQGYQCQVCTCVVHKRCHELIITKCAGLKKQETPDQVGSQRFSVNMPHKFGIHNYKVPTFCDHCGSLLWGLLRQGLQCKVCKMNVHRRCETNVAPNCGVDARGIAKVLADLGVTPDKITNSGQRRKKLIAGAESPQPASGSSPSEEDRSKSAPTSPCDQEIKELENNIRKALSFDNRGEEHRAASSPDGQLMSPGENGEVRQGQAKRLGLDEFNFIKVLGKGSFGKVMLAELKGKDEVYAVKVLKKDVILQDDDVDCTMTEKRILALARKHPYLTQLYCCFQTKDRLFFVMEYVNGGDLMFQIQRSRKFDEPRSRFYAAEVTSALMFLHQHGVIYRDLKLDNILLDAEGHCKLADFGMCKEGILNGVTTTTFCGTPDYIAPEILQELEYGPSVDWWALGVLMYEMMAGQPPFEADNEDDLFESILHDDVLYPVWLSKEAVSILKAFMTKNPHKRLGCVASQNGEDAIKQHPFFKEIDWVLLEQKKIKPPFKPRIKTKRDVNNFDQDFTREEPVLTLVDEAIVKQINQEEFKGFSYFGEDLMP

[3] = molecular target: T2, Ras guanyl-releasing protein 3 (Homo sapiens, UniProt Q8IV61); test: Displacement of [3H]PDBu from full length MBP-tagged human RasGRP3 expressed in Escherichia coli BL21 (DE3) after 5 mins by scintillation counting; in short: as §1
T2 sequence (Q8IV61 whole entry): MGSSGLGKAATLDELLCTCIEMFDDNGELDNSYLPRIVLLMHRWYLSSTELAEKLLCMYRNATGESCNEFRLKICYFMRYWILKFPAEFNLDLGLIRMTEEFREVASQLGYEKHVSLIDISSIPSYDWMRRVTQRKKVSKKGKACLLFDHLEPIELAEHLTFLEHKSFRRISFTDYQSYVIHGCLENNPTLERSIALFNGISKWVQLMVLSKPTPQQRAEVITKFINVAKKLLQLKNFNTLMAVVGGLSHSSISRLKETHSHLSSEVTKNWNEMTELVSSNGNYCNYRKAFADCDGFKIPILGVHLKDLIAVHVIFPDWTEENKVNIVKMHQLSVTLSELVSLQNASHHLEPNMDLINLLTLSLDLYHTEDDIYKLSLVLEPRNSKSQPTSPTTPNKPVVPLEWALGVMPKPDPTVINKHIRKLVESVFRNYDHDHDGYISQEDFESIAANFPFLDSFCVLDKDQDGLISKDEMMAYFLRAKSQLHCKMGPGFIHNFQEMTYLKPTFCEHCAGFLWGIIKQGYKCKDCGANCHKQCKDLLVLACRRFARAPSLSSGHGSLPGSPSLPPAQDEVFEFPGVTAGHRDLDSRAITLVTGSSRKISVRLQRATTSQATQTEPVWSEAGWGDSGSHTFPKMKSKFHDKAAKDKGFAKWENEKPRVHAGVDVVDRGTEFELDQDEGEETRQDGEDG

Homo sapiens = organism: Homo sapiens; test: Selectivity ratio of Ki for GST-tagged PKCalpha C1 domain to Ki for human RasGRP3 overexpressed in HEK-293 cells

Row | Structure (SMILES) | Ki [1] [nM] | Ki [2] [nM] | Ki [3] [nM] | Ratio Ki (Homo sapiens)
1 | COc1ccc(/C=C2\CC(CO)(COC(=O)c3ccc(N(C)C)cc3)OC2=O)cc1 (configuration not stated) | 82.2 | 18.3 | 7 | –
2 | COc1ccc2c(c1)c(/C=C1\CC(CO)(COC(=O)C(C)(C)C)OC1=O)cn2C (configuration not stated) | 249 | 208 | 4.76 | –
3 | O=C1OC(CO)(COC(=O)c2ccc(Cl)cc2)C/C1=C\c1ccc(Cl)cc1 (configuration not stated) | 25.2 | 6.51 | 2.69 | –
4 | COc1ccc(C(=O)OCC2(CO)C/C(=C\c3ccc([N+](=O)[O-])cc3)C(=O)O2)cc1 (configuration not stated) | – | – | – | 20
5 | COc1ccc(/C=C2\CC(CO)(COC(=O)C(C)(C)C)OC2=O)cc1 (configuration not stated) | 72 | 10.1 | 1.09 | –
6 | COc1ccc(C(=O)OCC2(CO)C/C(=C\c3ccc(Cl)cc3)C(=O)O2)cc1 (configuration not stated) | 27.6 | 7.1 | 2.25 | –
7 | CC(C)Cn1cc(/C=C2\CC(CO)(COC(=O)C(C)(C)C)OC2=O)c2ccccc21 (configuration not stated) | 15.6 | 19.4 | 3.03 | –
8 | Cn1nc(/C=C2\CC(CO)(COC(=O)C(C)(C)C)OC2=O)c2ccccc21 (configuration not stated) | 184 | 131 | 7.22 | –
9 | Cn1cc(/C=C2/CC(CO)(COC(=O)C(C)(C)C)OC2=O)c2cc([N+](=O)[O-])ccc21 (configuration not stated) | > 30000 | > 30000 | 1390 | –
10 | CC(C)(C)C(=O)OCC1(CO)C/C(=C\c2ccccn2)C(=O)O1 (configuration not stated) | 3640 | 1120 | 192 | –
11 | CC(C)(C)C(=O)OCC1(CO)C/C(=C/c2csc3ccccc23)C(=O)O1 (configuration not stated) | 37 | 12.5 | 4.26 | –
12 | CC(C)(C)C(=O)OCC1(CO)C/C(=C\c2csc3ccccc23)C(=O)O1 (configuration not stated) | 28.8 | 8.17 | 1.67 | –
13 | CN(C)c1ccc(/C=C2\CC(CO)(COC(=O)c3ccc(Cl)cc3)OC2=O)cc1 (configuration not stated) | 25.4 | 6.39 | 1.81 | –
14 | CC(C)(C)C(=O)OCC1(CO)C/C(=C\c2coc3ccccc23)C(=O)O1 (configuration not stated) | 114 | 35.3 | 2.8 | –
15 | COc1ccc(C(=O)OCC2(CO)C/C(=C\c3ccc(N(C)C)cc3)C(=O)O2)cc1 (configuration not stated) | 128 | 18.2 | 7.48 | –
16 | Cn1cc(/C=C2\CC(CO)(COC(=O)C(C)(C)C)OC2=O)c2cc([N+](=O)[O-])ccc21 (configuration not stated) | > 30000 | > 30000 | 3490 | –
17 | CN(C)c1ccc(/C=C2\CC(CO)(COC(=O)c3ccc(N(C)C)cc3)OC2=O)cc1 (configuration not stated) | 252 | 39.4 | 26.8 | –
18 | CN(C)c1ccc(/C=C2\CC(CO)(COC(=O)C(C)(C)C)OC2=O)cc1 (configuration not stated) | 65.9 | 7.87 | 1.07 | –
19 | Cn1cc(/C=C2\CC(CO)(COC(=O)C(C)(C)C)OC2=O)c2cc(Cl)ccc21 (configuration not stated) | 42.3 | 39.3 | 1.01 | –
20 | COc1ccc(/C=C2\CC(CO)(COC(=O)c3ccc(Cl)cc3)OC2=O)cc1 (configuration not stated) | 30.1 | 6.8 | 1.54 | –
21 | CN(C)c1ccc(C(=O)OCC2(CO)C/C(=C\c3ccc(Cl)cc3)C(=O)O2)cc1 (configuration not stated) | 30.4 | 9.5 | 2.73 | –
22 | COc1ccc(/C=C2\CC(CO)(COC(=O)c3ccc(OC)cc3)OC2=O)cc1 (configuration not stated) | 84.7 | 13.4 | 4.17 | –
23 | CC(C)(C)C(=O)OCC1(CO)C/C(=C\c2ccc(Cl)cc2)C(=O)O1 (configuration not stated) | 13.6 | 2.57 | 0.53 | –
24 | CN(C)c1ccc(C(=O)OCC2(CO)C/C(=C\c3ccc([N+](=O)[O-])cc3)C(=O)O2)cc1 (configuration not stated) | – | – | – | 90
25 | Cn1cc(/C=C2/CC(CO)(COC(=O)C(C)(C)C)OC2=O)c2cc(Cl)ccc21 (configuration not stated) | 79.1 | 104 | 4.32 | –
26 | CC(C)(C)C(=O)OCC1(CO)C/C(=C/c2coc3ccccc23)C(=O)O1 (configuration not stated) | 62.5 | 73.3 | 11.7 | –

Further lines, with some results ahead:

Row | Ki [1] [nM] | Ki [2] [nM] | Ki [3] [nM] | Structure (SMILES) | Ratio Ki (Homo sapiens)
27 | 1480 | 328 | 271 | CN(C)c1ccc(C(=O)OCC2(CO)C/C(=C\c3ccccn3)C(=O)O2)cc1 (configuration not stated) | –
28 | 1190 | 199 | 89.7 | COc1ccc(C(=O)OCC2(CO)C/C(=C\c3ccccn3)C(=O)O2)cc1 (configuration not stated) | –
29 | 146 | 208 | 11.2 | Cn1cc(/C=C2\CC(CO)(COC(=O)c3ccc(Cl)cc3)OC2=O)c2ccccc21 (configuration not stated) | –
30 | 29 | 60.6 | 3.58 | CC(C)(C)C(=O)OCC1(CO)C/C(=C\c2cn(CC3CC3)c3ccccc23)C(=O)O1 (configuration not stated) | –
31 | 446 | 380 | 26.5 | COc1ccc(C(=O)OCC2(CO)C/C(=C\c3cn(C)c4ccccc34)C(=O)O2)cc1 (configuration not stated) | –
32 | 186 | 220 | 18.2 | CN(C)c1ccc(C(=O)OCC2(CO)C/C(=C\c3cn(C)c4ccccc34)C(=O)O2)cc1 (configuration not stated) | –
33 | 112 | 98.2 | 2.86 | Cn1cc(/C=C2\CC(CO)(COC(=O)C3CCCCC3)OC2=O)c2ccccc21 (configuration not stated) | –
34 | 31.3 | 42 | 2.15 | Cn1cc(/C=C2\CC(CO)(COC(=O)C3CCC(C(C)(C)C)CC3)OC2=O)c2ccccc21 (configuration not stated) | –
35 | 135 | 122 | 5.3 | CCCCCCC(=O)OCC1(CO)C/C(=C\c2cn(C)c3ccccc23)C(=O)O1 (configuration not stated) | –
36 | 39 | 41.5 | 5.07 | CC(C)CC(CC(C)C)C(=O)OCC1(CO)C/C(=C\c2cn(C)c3ccccc23)C(=O)O1 (configuration not stated) | –
37 | 31.7 | 42.8 | 0.84 | CCCC(CCC)C(=O)OCC1(CO)C/C(=C\c2cn(C)c3ccccc23)C(=O)O1 (configuration not stated) | –
38 | 375 | 780 | 15.7 | Cn1cc(/C=C/C(=O)OCC2(CO)C/C(=C\c3cn(C)c4ccccc34)C(=O)O2)c2ccccc21 (configuration not stated) | –
39 | 439 | 672 | 25 | Cn1cc(/C=C2\CC(CO)(COC(=O)/C=C/c3ccccc3)OC2=O)c2ccccc21 (configuration not stated) | –
40 | 25.6 | 19.2 | 1.87 | CCCCn1cc(/C=C2\CC(CO)(COC(=O)C(C)(C)C)OC2=O)c2ccccc21 (configuration not stated) | –
41 | 383 | 92.3 | 29 | O=C1OC(CO)(COC(=O)c2ccc(Cl)cc2)C/C1=C\c1ccccn1 (configuration not stated) | –
42 | 2310 | 3410 | 69.7 | Cn1cc(/C=C2\CC(CO)(COC(=O)/C=C/c3ccccn3)OC2=O)c2ccccc21 (configuration not stated) | –

— ChEMBL document CHEMBL4130626, “α-Arylidene Diacylglycerol-Lactones (DAG-Lactones) as Selective Ras Guanine-Releasing Protein 3 (RasGRP3) Ligands” (J Med Chem, 2018)
